Laboratory results published in paper PMC5955836 (ACS chemical neuroscience, 2018).
“Also recorded” adds a separate entry of the source. Like-named read-outs stand apart in the source and are kept apart here. Non-standard residues stand in square brackets, D forms with d.

How the values were obtained:
[1] = target: T1, mMC5R (Mus musculus, UniProt P41149); type: cell-based; conditions: for mMC5R inverse agonist potency compared within series: fold less potent than KAF2039-9, the most potent inverse agonist; for mMC5R maximal decrease in basal activity at the plateau: sigmoidal dose-response, relative to basal
[2] = target: T2, mMC3R (Mus musculus, UniProt P33033); assay: AlphaScreen cAMP antagonist assay; type: cell-based; conditions: for antagonist activity at the mMC3R: at the concentrations examined in this study
[3] = target: T3, mMC1R (Mus musculus, UniProt Q01727); conditions: for mMC1R percent activation at 100 μM: no sigmoidal dose-response, relative to NDP-MSH; for agonist activity at the MC1R: up to 100 μM
[4] = target: T4, mMC4R (Mus musculus, UniProt P56450); assay: AlphaScreen cAMP antagonist assay; type: cell-based
[5] = target: T2, mMC3R; conditions: highest concentrations of antagonist assayed; cited from earlier work
[6] = target: T4, mMC4R; conditions: cited from earlier work
[7] = test system: MC1R; conditions: read-out: MC1R agonist EC50; cited from earlier work
[8] = test system: MC4R; conditions: unable to bind at up to this concentration; cited from earlier work
[9] = test system: MC3R; conditions: unable to bind at up to this concentration; cited from earlier work
[10] = test system: Male Wildtype (WT) mice; assay: Mouse feeding study, intrathecal injection: cumulative food intake; type: in vivo
In short: (§1)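 Eight male WT mice, 24 weeks old, singly housed, ad libitum chow, reversed 12 h light/dark (lights off 12:00pm), 23–25°C. Crossover, non-fasting; single IT injection 2 h before lights out of 2 nmol/5 μL (20% solutol stock diluted in ddH2O) or matched vehicle; 7 days between treatments. Food and body weight at 2–72 h; two-factor repeated-measures ANOVA (drug × time).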

[11] = Mouse feeding study, intrathecal injection: body weight; type: in vivo; conditions: male WT mice, 2 nmol, up to 72 hours post-injection
In short: as §1

[12] = target: T4, mMC4R; conditions: cited from earlier work; remark: listed apart in the source
[13] = target: T3, mMC1R; conditions: read-out: mMC1R Agonist EC50; previously published peptide; cited from earlier work
[14] = target: T2, mMC3R; conditions: previously published peptide, cited from earlier work
[15] = target: T1, mMC5R; conditions: read-out: mMC5R Inverse Agonist EC50; previously published peptide; cited from earlier work
[16] = target: mouse melanocortin-4 receptor (mouse) (UniProt P56450)
[17] = target: mouse melanocortin-1 receptor (mouse) (UniProt Q01727)
[18] = Schild analysis with NDP-MSH, < 5.5 = no antagonist potency at up to 10,000 nM

T4 sequence (P56450 whole entry): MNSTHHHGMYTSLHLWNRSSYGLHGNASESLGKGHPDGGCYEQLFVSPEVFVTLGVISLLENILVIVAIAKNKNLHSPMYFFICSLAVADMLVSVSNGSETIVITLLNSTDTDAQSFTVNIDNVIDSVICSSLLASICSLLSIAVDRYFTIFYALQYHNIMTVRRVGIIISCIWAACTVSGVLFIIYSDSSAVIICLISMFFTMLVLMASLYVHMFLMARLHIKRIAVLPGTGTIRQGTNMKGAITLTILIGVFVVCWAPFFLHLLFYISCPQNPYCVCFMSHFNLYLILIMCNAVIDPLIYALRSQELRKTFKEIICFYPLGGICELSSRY
T1 sequence (P41149 whole entry): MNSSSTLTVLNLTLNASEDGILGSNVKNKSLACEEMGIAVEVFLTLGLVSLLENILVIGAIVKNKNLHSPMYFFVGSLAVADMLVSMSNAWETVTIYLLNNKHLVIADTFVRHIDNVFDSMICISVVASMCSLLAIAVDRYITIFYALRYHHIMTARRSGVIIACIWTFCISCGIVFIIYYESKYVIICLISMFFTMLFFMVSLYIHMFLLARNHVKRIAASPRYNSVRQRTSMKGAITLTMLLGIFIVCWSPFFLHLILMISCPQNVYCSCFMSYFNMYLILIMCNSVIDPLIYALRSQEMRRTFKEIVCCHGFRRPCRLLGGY
T2 sequence (P33033 whole entry): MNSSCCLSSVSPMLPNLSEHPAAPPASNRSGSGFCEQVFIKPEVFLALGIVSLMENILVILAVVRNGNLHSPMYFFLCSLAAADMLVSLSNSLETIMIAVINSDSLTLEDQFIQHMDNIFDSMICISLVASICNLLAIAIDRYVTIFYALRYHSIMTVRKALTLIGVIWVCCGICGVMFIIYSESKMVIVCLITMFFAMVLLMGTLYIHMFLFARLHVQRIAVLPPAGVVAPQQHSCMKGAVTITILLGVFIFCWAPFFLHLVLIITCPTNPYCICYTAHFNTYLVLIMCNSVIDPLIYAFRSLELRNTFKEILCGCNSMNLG
T3 sequence (Q01727 whole entry): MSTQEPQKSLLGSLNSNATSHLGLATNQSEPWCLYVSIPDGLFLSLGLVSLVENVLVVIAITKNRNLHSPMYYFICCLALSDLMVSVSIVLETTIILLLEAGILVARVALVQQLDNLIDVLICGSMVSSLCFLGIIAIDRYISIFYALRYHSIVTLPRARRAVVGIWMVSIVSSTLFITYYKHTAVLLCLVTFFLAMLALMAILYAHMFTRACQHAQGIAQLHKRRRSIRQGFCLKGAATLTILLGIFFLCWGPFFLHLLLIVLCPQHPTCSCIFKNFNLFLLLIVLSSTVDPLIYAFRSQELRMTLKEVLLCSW
Sequence of mouse melanocortin-4 receptor (mouse) (P56450 whole entry): as the sequence (P56450 whole entry) above
Sequence of mouse melanocortin-1 receptor (mouse) (Q01727 whole entry): as the sequence (Q01727 whole entry) above

C[C@@H]1NC(=O)[C@H](CC(N)=O)NC(=O)[C@H](Cc2ccccc2)NC(=O)[C@H](Cc2ccccc2)NC(=O)[C@H](CCCNC(=N)N)NC(=O)[C@@H]2CCCN2C(=O)[C@H]2CCCN2C(=O)[C@H](Cc2ccc(O)cc2)NC1=O [Compound 9, c[Pro-Arg-Phe-Phe-Asn-Ala-Tyr-DPro]]
mMC5R percent decrease in receptor activity compared to basal at 100 μM ([1]; 100 μM, no plateau): −40% @ 100 μM

CC(C)C[C@@H]1NC(=O)[C@H](C)NC(=O)[C@H](CC(N)=O)NC(=O)[C@H](Cc2ccccc2)NC(=O)[C@H](Cc2ccccc2)NC(=O)[C@H](CCCNC(=N)N)NC(=O)[C@@H]2CCCN2C(=O)[C@H]2CCCN2C1=O [Compound 6, c[Pro-Arg-Phe-Phe-Asn-Ala-Leu-DPro]]
mMC5R percent decrease in receptor activity compared to basal at 100 μM ([1]; 100 μM, no plateau): −35% @ 100 μM
antagonist activity at the mMC3R [2]: not observed

C[C@@H]1NC(=O)[C@H](CC(N)=O)NC(=O)[C@H](Cc2ccccc2)NC(=O)[C@H](Cc2ccccc2)NC(=O)[C@H](CCCNC(=N)N)NC(=O)[C@@H]2CCCN2C(=O)[C@H]2CCCN2C(=O)CNC1=O [Compound 2, c[Pro-Arg-Phe-Phe-Asn-Ala-Gly-DPro]]
mMC5R percent decrease in receptor activity compared to basal at 100 μM ([1]; 100 μM, no plateau): −25% @ 100 μM
antagonist activity at the mMC3R [2]: not observed
mMC1R percent activation at 100 μM [3]: 60% @ 100 μM
agonist activity at the MC1R [3]: partially stimulate

c[Pro-Arg-Phe-Phe-Asn-Ala-Asp-DPro] (cyclo(PRFFNAD[dP]); SMILES C[C@@H]1NC(=O)[C@H](CC(N)=O)NC(=O)[C@H](Cc2ccccc2)NC(=O)[C@H](Cc2ccccc2)NC(=O)[C@H](CCCNC(=N)N)NC(=O)[C@@H]2CCCN2C(=O)[C@H]2CCCN2C(=O)[C@H](CC(=O)O)NC1=O) [Compound 5]
mMC5R percent decrease in receptor activity compared to basal at 100 μM ([1]; 100 μM, no plateau): −25% @ 100 μM
mMC5R percent decrease in receptor activity compared to basal at 100 μM ([1]; 100 μM, no plateau, listed as Asp^7): -25%
mMC3R Antagonist pA2 [2, 18]: < 5.5
antagonist activity at the mMC3R [2]: not observed
mMC1R percent activation at 100 μM [3]: 40% @ 100 μM
agonist activity at the MC1R [3]: partially stimulate
mMC4R Antagonist pA2 [4, 18]: < 5.5
antagonist potency at the mMC4R ([4]; at the concentrations used in this study): not measurable

H-Tyr-c[Cys-Arg-Phe-Phe-Asn-Ala-Phe-Cys]-Tyr-OH [AGRP[109-118]]
antagonist potency at the mMC3R [5]: does not possess an antagonist potency at the mMC3R that is quantifiable
antagonist pA2 at the mMC4R [6]: 6.8
EC50 [7]: 3000 nM

C[C@@H]1NC(=O)[C@H](CC(N)=O)NC(=O)[C@H](Cc2ccccc2)NC(=O)[C@H](Cc2ccccc2)NC(=O)[C@H](CCCNC(=N)N)NC(=O)[C@@H]2CCCN2C(=O)[C@H]2CCCN2C(=O)[C@H](CCc2ccccc2)NC1=O [Compound 11, c[Pro-Arg-Phe-Phe-Asn-Ala-hPhe-DPro]]
mMC5R inverse agonist potency compared within series [1]: equipotent to each other
mMC5R maximal decrease in basal activity at the plateau [1]: −20%
mMC5R maximal decrease in basal activity at the plateau ([1]; listed as KAF2039-13): 20%

C[C@@H]1NC(=O)[C@H](CC(N)=O)NC(=O)[C@H](Cc2ccccc2)NC(=O)[C@H](Cc2ccccc2)NC(=O)[C@H](CCCNC(=N)N)NC(=O)[C@@H]2CCCN2C(=O)[C@H]2CCCN2C(=O)[C@H](Cc2c[nH]c3ccccc23)NC1=O [Compound 8, c[Pro-Arg-Phe-Phe-Asn-Ala-Trp-DPro]]
mMC5R inverse agonist potency compared within series [1]: equipotent to each other
mMC5R maximal decrease in basal activity at the plateau [1]: −20%
mMC1R partial agonist maximal percent activated [3]: 50%

H-Ser-Arg-Phe-Phe-Asn-Ala-Phe-Ser-OH (H-SRFFNAFS-OH)
binding to the MC4R [8]: > 20 µM
binding to the MC3R [9]: > 20 µM

C[C@@H]1NC(=O)[C@H](CC(N)=O)NC(=O)[C@H](Cc2ccccc2)NC(=O)[C@H](Cc2ccccc2)NC(=O)[C@H](CCCNC(=N)N)NC(=O)[C@@H]2CCCN2C(=O)[C@H]2CCCN2C(=O)[C@H](CC2CCCCC2)NC1=O [Compound 10, c[Pro-Arg-Phe-Phe-Asn-Ala-Cha-DPro]]
mMC5R inverse agonist potency compared within series [1]: 5 fold
mMC5R maximal decrease in basal activity at the plateau [1]: −20%

C[C@@H]1NC(=O)[C@H](CC(N)=O)NC(=O)[C@H](Cc2ccccc2)NC(=O)[C@H](Cc2ccccc2)NC(=O)[C@H](CCCNC(=N)N)NC(=O)[C@@H]2CCCN2C(=O)[C@H]2CCCN2C(=O)[C@H](CO)NC1=O [Compound 3, c[Pro-Arg-Phe-Phe-Asn-Ala-Ser-DPro]]
mMC5R percent decrease in receptor activity compared to basal at 100 μM ([1]; 100 μM, no plateau): −55% @ 100 μM
mMC5R percent decrease in receptor activity compared to basal at 100 μM ([1]; 100000.0): −55%
mMC1R percent activation at 100 μM [3]: 35% @ 100 μM
agonist activity at the MC1R [3]: partially stimulate

CCCC[C@@H]1NC(=O)[C@H](C)NC(=O)[C@H](CC(N)=O)NC(=O)[C@H](Cc2ccccc2)NC(=O)[C@H](Cc2ccccc2)NC(=O)[C@H](CCCNC(=N)N)NC(=O)[C@@H]2CCCN2C(=O)[C@H]2CCCN2C1=O [Compound 7, c[Pro-Arg-Phe-Phe-Asn-Ala-Nle-DPro]]
mMC5R percent decrease in receptor activity compared to basal at 100 μM ([1]; 100 μM, no plateau): −35% @ 100 μM
mMC5R percent decrease in receptor activity compared to basal at 100 μM ([1]; 100000.0): –35%
cumulative food intake vs vehicle ([10]; 2 nmol IT single injection, 2 and 6 hours post-injection): ate significantly more food
food intake trend vs vehicle ([10]; 2 nmol IT, up to 72 hours post-injection, listed as KAF2039-7): prolonged trend of increased food intake; also recorded: strong trend in increased food intake; also recorded: trend exhibited out until 72 hours post-injection
main effect of drug on food intake, two-factor repeated measures ANOVA ([10]; 2 nmol, first 72 hours post-injection): main effect of drug
mouse body weight vs vehicle [11]: main effect of drug
mouse body weight vs vehicle ([11]; listed as KAF2039-7): treated animals weighing more than control animals

C[C@@H]1NC(=O)[C@H](CC(N)=O)NC(=O)[C@H](Cc2ccccc2)NC(=O)[C@H](Cc2ccccc2)NC(=O)[C@H](CCCNC(=N)N)NC(=O)[C@@H]2CCCN2C(=O)[C@H]2CCCN2C(=O)[C@H](CCCCN)NC1=O [Compound 4, c[Pro-Arg-Phe-Phe-Asn-Ala-Lys-DPro]]
mMC5R percent decrease in receptor activity compared to basal at 100 μM ([1]; 100 μM, no plateau): −40% @ 100 μM
mMC5R percent decrease in receptor activity compared to basal at 100 μM ([1]; 100000.0): −40%

hAGRP(87-132): Human agouti-related protein fragment 87-132, antagonist of MC3R and MC4R; previously published peptide
selectivity for the MC4R (vs MC3R) [12]: equipotent
mMC4R Antagonist pA2 ([12]; previously published peptide): 9.4±1.0
Ki ([12]; read-out: mMC4R Antagonist Ki, previously published peptide): 0.4 nM
EC50 [13]: > 100000 nM
mMC3R Antagonist pA2 [14]: 8.9±0.2
Ki ([14]; read-out: mMC3R Antagonist Ki): 1.3 nM
EC50 [15]: > 100000 nM

NDP-MSH (4-Norleucine-7-D-Phenylalanine): Ac-Ser-Tyr-Ser-Nle-Glu-His-DPhe-Arg-Trp-Gly-Lys-Pro-Val-NH2 (peptide)
agonist EC50, cAMP AlphaScreen, HEK293 cells stably expressing mMC4R [16]: 0.35 nM

c[Pro-Arg-Phe-Phe-Asn-Ala-Trp-DPro] (peptide)
partial agonist: maximal percent activated, cAMP AlphaScreen, HEK293 cells [17]: 50%
